This note sets out measurements from ChEMBL document CHEMBL4004817, “Constituents of the Rhizomes of Boesenbergia pandurata and Their Antiausterity Activities against the PANC-1 Human Pancreatic Cancer Line” (J Nat Prod, 2017).

For data set [1], the system named is PANC-1. Kind of data set: Antiausteritic activity against human PANC1 cells in nutrient-deprived medium measured after 24 hrs by WST8 assay. In kind it is functional. Summed up: (§1)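 Human pancreatic cancer cells were seeded at 1.5 × 10^4/well in DMEM for 24 h at 37 °C under 5% CO2. After two PBS washes, cells received serially diluted samples in DMEM (nutrient-rich) or NDM (pH 7.4), with a control and blank on each plate. After 24 h, cells were washed and given DMEM with 10% WST-8 for 3 h, then A450 was read. Viability (mean of three wells) = (sample − blank)/(control − blank) × 100. For NDM, PC50 is the concentration killing 50% of cells preferentially. Arctigenin was the positive control.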
(In general: Tetrazolium dyes change colour on reduction, which living cells bring about.)

The subject of data set [2] is PANC-1. Description: Cytotoxicity against human PANC1 cells in DMEM measured after 24 hrs by WST8 assay. In kind it is cell-based. The settings on record: panc-1, 24 h. Summed up: as §1
Data set [3] deals with PANC-1. Kind of data set: Antiausteritic activity against human PANC1 cells in nutrient-deprived medium assessed as changes in cell morphology by measuring increase in round appearance at 1.5 uM after 24 hrs by ethidium bromide/acridine orange staining based fluorescence imaging method. Type of data set: functional. Summed up:
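PANC-1 cells were seeded at 6 × 10^4/well in DMEM and held 24 h at 37 °C under 5% CO2. They were washed twice with PBS, then switched to NDM alone (control) or with compound at 1.5 μM for 24 h. EB/AO reagent was added for 5 min, and cells were imaged under fluorescence and phase contrast (20×). Green AO marks live cells; red EB marks dead cells.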

Activity calls are given as the source filed them. The calls are words filed in the database; no cut-off is given here.

The molecule `COc1cc(O)cc(O)c1C(=O)[C@@H]1[C@H](/C=C/C(C)(C)OC)C(C)=CC[C@H]1c1ccccc1` showed a PC50 in the data set on PANC-1 [1] of 10.5 µM. The Activity result with PANC-1 [2] is reported as “Non-Toxic”.

In the data set on PANC-1 [1], `COc1cc(O)cc(O)c1C(=O)[C@@H]1CC=C(C)[C@H](CC=C(C)C)[C@H]1c1ccccc1` yielded a PC50 of 7.4 µM. For the same molecule, in the data set on PANC-1 [2], the Activity entry is “Non-Toxic”.

In the data set with PANC-1 [1], `COc1cc(O)c(C(=O)[C@@H]2CC=C(C)[C@@H](CC=C(C)C)[C@H]2c2ccccc2)c(O)c1` [(-)-NICOLAIOIDESIN B] gave a PC50 of 2.1 µM. For the same molecule, in the data set on PANC-1 [2], the Activity result is listed as “Non-Toxic”.

Regarding `COc1cc(O)c(C(=O)[C@@H]2[C@@H](CC=C(C)C)C(C)=CC[C@H]2c2ccccc2)c(O)c1`, in the data set on PANC-1 [1], the PC50 stood at 7.2 µM. Further, in the data set on PANC-1 [2], the Activity result is reported as “Non-Toxic”.

In the data set with PANC-1 [1], `CC(C)=CC[C@@H]1C(C)=CC[C@@H](c2ccccc2)[C@@H]1C(=O)c1c(O)cc(O)cc1O` [4-HYDROXYPANDURATIN A] returned a PC50 of 3.1 µM. In addition, in the data set with PANC-1 [2], the Activity result is listed as “Non-Toxic”.

`COc1cc(O)cc(O)c1C(=O)[C@@H]1[C@H](CC=C(C)C)C(C)=CC[C@H]1c1ccccc1` gave a PC50 in the data set on PANC-1 [1] of 2.8 µM. Also, the Activity result in the data set on PANC-1 [2] was “Non-Toxic”.

Regarding `COc1cc(O)c(C(=O)[C@@H]2[C@H](CC=C(C)C)C(C)=CC[C@H]2c2ccccc2)c(O)c1` [PANDURATIN A], in the data set on PANC-1 [1], the PC50 came out at 7.8 µM. Further, in the data set on PANC-1 [2], the Activity entry is listed as “Non-Toxic”.

For `C=C(C)C(O)C[C@@H]1C(C)=CC[C@@H](c2ccccc2)[C@@H]1C(=O)c1c(O)cc(OC)cc1O` (some centres not stated), the PC50 in the data set with PANC-1 [1] is 18.1 µM. For the same molecule, the Activity entry in the data set on PANC-1 [2] was “Non-Toxic”.

`CC(C)=CC[C@H]1C(C)=CC[C@@H](c2ccccc2)[C@@H]1C(=O)c1c(O)cc(O)cc1O` yielded a PC50 in the data set on PANC-1 [1] of 5.8 µM. Besides, the Activity entry in the data set with PANC-1 [2] is “Non-Toxic”.

In the data set on PANC-1 [1], `COc1cc(O)c(C(=O)[C@@H]2CC=C(C)[C@@H](/C=C/C(C)(C)O)[C@H]2c2ccccc2)c(O)c1` yielded a PC50 of 3.3 µM. Besides, in the data set with PANC-1 [2], the Activity entry is given as “Non-Toxic”.

With `COc1cc(O)c(C(=O)[C@@H]2[C@H](/C=C/C(C)(C)O)C(C)=CC[C@H]2c2ccccc2)c(O)c1`, the PC50 in the data set on PANC-1 [1] worked out at 6.6 µM. In addition, the Activity entry in the data set with PANC-1 [2] is “Non-Toxic”.

For the molecule `COc1cc(O)c(C(=O)[C@@H]2[C@H](C/C=C(\C)CO)C(C)=CC[C@H]2c2ccccc2)c(O)c1`, the PC50 in the data set with PANC-1 [1] was 6.3 µM. Also, in the data set with PANC-1 [2], the Activity entry was “Non-Toxic”.

Regarding `COc1cc(O)c(C(=O)[C@@H]2CC=C(C)[C@H](CC=C(C)C)[C@H]2c2ccccc2)c(O)c1`, the PC50 in the data set on PANC-1 [1] stood at 7.8 µM. Moreover, the Activity entry with PANC-1 [2] was “Non-Toxic”.

In turn, `COc1cc(O)c(C(=O)[C@@H]2CC=C(CCC=C(C)C)C[C@H]2c2ccccc2)c(O)c1` displayed a PC50 in the data set with PANC-1 [1] of 0.84 µM. Besides, the outcome with PANC-1 [3] was Active. In the data set with PANC-1 [2], the Activity result is recorded as “Non-Toxic”.

Consider `COc1cc(C[C@H]2C(=O)OC[C@@H]2Cc2ccc(OC)c(OC)c2)ccc1O` [ARCTIGENIN], for which the PC50 in the data set with PANC-1 [1] is 0.83 µM.

In the data set with PANC-1 [1], `COc1cc(O)cc(O)c1C(=O)[C@@H]1CC=C(C)[C@@H](CC=C(C)C)[C@H]1c1ccccc1` registered a PC50 of 1 µM. In addition, the Activity result in the data set on PANC-1 [2] is on record as “Non-Toxic”.
